{"source": "ChEMBL document CHEMBL2346542", "about": "“Preliminary biological evaluation and mechanism of action studies of selected 2-arylindoles against glioblastoma” (Bioorg Med Chem, 2013)", "key": {"[1]": {"assay": "Antiproliferative activity against human 1321N1 cells assessed as inhibition of cell growth after 48 hrs by MTS assay", "type": "functional, cell-based", "outline": "(§1)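 1321N1 grown in DMEM with 10% FBS and 2 mM L-glutamine; U87MG in EMEM with 10% FBS, 2 mM L-glutamine, 1 mM pyruvate and 1% NEAA; 37 °C, 5% CO2. Seeded overnight at 3500 (1321N1) or 4000 (U87MG) cells/200 μl, 50–60% confluent. Compound added in quadruplicate for 48 h. MTS reagent added for 60 min, A490 read. IC50 vs vehicle (≤0.5% ethanol or DMSO) by nonlinear regression.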"}, "[2]": {"assay": "Antiproliferative activity against human U87MG cells assessed as inhibition of cell growth at 400 uM after 48 hrs by MTS assay", "type": "functional, U-87MG ATCC", "conditions": "U-87 MG, read-out: GI"}, "[3]": {"system": "U-87 MG", "assay": "Induction of oxidative stress in human U87MG cells assessed as increase in reactive oxygens species generation at 500 uM after 1 hr by H2DCFDA dye based flow cytometry", "type": "functional, cell-based", "conditions": "U-87MG ATCC", "outline": "(§2)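 Cells at 20,000/well in six-well plates, attached overnight. Loaded with 25 µM carboxy-H2DCFDA for 30 min at 37 °C in the dark, then given compound at 500 µM for 60 min. Positive control TBHP 100 µM. Washed in HBSS, trypsinized, resuspended in PBS, strained. Flow cytometry at FITC ex/em 488/519 nm. Vehicle ≤0.5% ethanol and DMSO.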"}, "[4]": {"assay": "Antiproliferative activity against human U87MG cells assessed as inhibition of cell growth after 48 hrs by MTS assay", "type": "functional, cell-based, U-87MG ATCC", "outline": "as §1"}, "[5]": {"system": "1321-N1", "assay": "Induction of oxidative stress in human 1321N1 cells assessed as increase in reactive oxygens species generation at 500 uM after 1 hr by H2DCFDA dye based flow cytometry", "type": "functional, cell-based", "outline": "as §2"}, "[6]": {"system": "U-87 MG", "assay": "Induction of autophagy in human U87MG cells assessed as acidic vesicular organelle formation at 500 uM after 1 hr by acridine orange based flow cytometry", "type": "functional, cell-based", "conditions": "U-87MG ATCC", "outline": "(§3)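 Cells at 20,000/well in six-well plates, attached overnight. Treated with compound at 500 µM for 60 min, then stained with 3 µM acridine orange for 15 min at 37 °C in the dark. Washed in PBS, trypsinized, strained. Red fluorescence read by flow cytometry at ex/em 488/615 nm (PE-Texas Red). Vehicle ≤0.5% ethanol. One of two experiments shown.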"}, "[7]": {"system": "U-87 MG", "assay": "Induction of autophagy in human U87MG cells assessed as acidic vesicular organelle formation at 500 uM after 1 hr by acridine orange based flow cytometry in presence of 5 mM, MA", "type": "functional, cell-based", "conditions": "U-87MG ATCC", "outline": "(§4)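 Acridine orange AVO assay as above: compound at 500 µM for 60 min, given together with 3-methyladenine 5 mM dissolved in medium. Then 3 µM acridine orange for 15 min at 37 °C, flow cytometry at ex/em 488/615 nm. Two experiments.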"}, "[8]": {"system": "1321-N1", "assay": "Antiproliferative activity against human 1321N1 cells assessed as inhibition of cell viability after 48 hrs by MTS assay in presence of 500 uM antioxidant, ascorbic acid", "type": "functional, cell-based"}, "[9]": {"system": "1321-N1", "assay": "Induction of autophagy in human 1321N1 cells assessed as acidic vesicular organelle formation at 500 uM after 1 hr by acridine orange based flow cytometry", "type": "functional, cell-based", "outline": "as §3"}, "[10]": {"assay": "Antiproliferative activity against human U251MG cells assessed as inhibition of cell growth after 72 hrs by MTT assay", "type": "functional, cell-based", "conditions": "U-251, 72 h", "outline": "(§5)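 Short-term GBM cultures derived from tumour biopsies, and U251MG, kept in Hams F10 with 10% foetal calf serum at 37 °C without CO2. Cells seeded at 10³ per well and grown 48 h. Then dosed at 0.01–1000 µM in quadruplicate, compound renewed every 24 h, followed by 24 h recovery in compound-free medium. MTT (1 mg/mL) added for 4 h, formazan dissolved in DMSO, OD570 read. IC50 from nonlinear regression vs untreated controls.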"}, "[11]": {"assay": "Antiproliferative activity against human IN1265 cells assessed as inhibition of cell growth after 72 hrs by MTT assay", "type": "functional, cell-based", "outline": "as §5"}, "[12]": {"system": "1321-N1", "assay": "Induction of oxidative stress in human 1321N1 cells assessed as reactive oxygens species generation at 500 uM after 1 hr by H2DCFDA dye based flow cytometry in presence of 500 uM antioxidant, ascorbic acid", "type": "functional, cell-based", "outline": "(§6)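 Run as the carboxy-H2DCFDA ROS flow-cytometry assay (25 µM dye for 30 min, then compound at 500 µM for 60 min, read at ex/em 488/519 nm), with ascorbic acid 500 µM added under the same procedure and time point.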"}, "[13]": {"system": "1321-N1", "assay": "Induction of autophagy in human 1321N1 cells assessed as acidic vesicular organelle formation at 500 uM after 1 hr by acridine orange based flow cytometry in presence of 5 mM, MA", "type": "functional, cell-based", "outline": "as §4"}, "[14]": {"assay": "Antiproliferative activity against human IN1760 cells assessed as inhibition of cell growth after 72 hrs by MTT assay", "type": "functional, cell-based", "conditions": "IN1760, 72 h", "outline": "as §5"}, "[15]": {"assay": "Antiproliferative activity against human IN1472 cells assessed as inhibition of cell growth after 72 hrs by MTT assay", "type": "functional, cell-based", "conditions": "IN1472, 72 h", "outline": "as §5"}, "[16]": {"system": "U-87MG ATCC", "assay": "Antiproliferative activity against human U87MG cells assessed as inhibition of cell viability after 48 hrs by MTS assay in presence of 500 uM antioxidant, ascorbic acid", "type": "functional, cell-based"}, "[17]": {"system": "U-87 MG", "assay": "Induction of oxidative stress in human U87MG cells assessed as reactive oxygens species generation at 500 uM after 1 hr by H2DCFDA dye based flow cytometry in presence of 500 uM antioxidant, ascorbic acid", "type": "functional, cell-based", "conditions": "U-87MG ATCC", "outline": "as §6"}, "[18]": {"assay": "Antiproliferative activity against human IN859 cells assessed as inhibition of cell growth […] by MTS assay", "type": "functional, cell-based"}, "[19]": {"system": "U-87 MG", "assay": "Induction of oxidative stress in human U87MG cells assessed as increase in reactive oxygens species generation at 100 uM after 1 hr by H2DCFDA dye based flow cytometry", "type": "functional, cell-based", "conditions": "U-87MG ATCC", "outline": "(§7)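 1321N1 (DMEM, 10% FBS, 2 mM glutamine) or U87MG (EMEM, 10% FBS, glutamine, pyruvate, NEAA) cells seeded at 20,000/well and attached overnight. Loaded with 25 µM carboxy-H2DCFDA for 30 min at 37 °C in the dark, then treated for 60 min; TBHP 100 µM was the positive control, vehicle ≤0.5% ethanol/DMSO. Washed in HBSS, trypsinised, then flow cytometry at 488/519 nm.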"}, "[20]": {"system": "1321-N1", "assay": "Induction of oxidative stress in human 1321N1 cells assessed as increase in reactive oxygens species generation at 100 uM after 1 hr by H2DCFDA dye based flow cytometry", "type": "functional, cell-based", "outline": "as §7"}}, "note": "Activity calls are given as the source filed them. No cut-off for these calls is given here."}
{"smiles": "c1ccc(-c2cc3ccccc3[nH]2)cc1", "note": "[2-PHENYL-1H-INDOLE]", "values": [{"measurement": "IC50", "setting": "[1]; 1321-n1", "result": "Not Active"}, {"measurement": "inhibition of growth at 400 µM", "setting": "[2]", "result": 7, "unit": "%"}, {"measurement": "Activity", "setting": "[3]", "result": "inactive"}, {"measurement": "IC50", "setting": "[4]; u-87mg atcc", "result": "Not Active"}, {"measurement": "Activity", "setting": "[5]", "result": "inactive"}]}
{"smiles": "COc1ccccc1-c1cc2ccccc2[nH]1", "note": "[2-(2'-METHOXYPHENYL)-1H-INDOLE]", "values": [{"measurement": "IC50", "setting": "[1]; 1321-n1", "result": "Not Active"}, {"measurement": "Activity", "setting": "[3]", "result": "inactive"}, {"measurement": "IC50", "setting": "[4]; u-87mg atcc", "result": "Not Active"}, {"measurement": "Activity", "setting": "[5]", "result": "inactive"}]}
{"smiles": "Oc1ccccc1-c1cc2ccccc2[nH]1", "note": "[2-(2'-HYDROXYPHENYL)-1H-INDOLE]", "values": [{"measurement": "Activity", "setting": "[6]", "result": "Active"}, {"measurement": "Activity", "setting": "[7]", "result": "inactive"}, {"measurement": "Activity", "setting": "[3]", "result": "Active"}, {"measurement": "inhibition", "setting": "[8]", "result": "inactive"}, {"measurement": "Activity", "setting": "[9]", "result": "Active"}, {"measurement": "IC50", "setting": "[10]", "result": 92, "unit": "µM"}, {"measurement": "IC50", "setting": "[11]", "result": 90, "unit": "µM"}, {"measurement": "Activity", "setting": "[12]", "result": "inactive"}, {"measurement": "Activity", "setting": "[13]", "result": "inactive"}, {"measurement": "IC50", "setting": "[14]", "result": "> 1000", "unit": "µM"}, {"measurement": "IC50", "setting": "[15]", "result": 48, "unit": "µM"}, {"measurement": "inhibition", "setting": "[16]", "result": "inactive"}, {"measurement": "Activity", "setting": "[5]", "result": "Active"}, {"measurement": "Activity", "setting": "[17]", "result": "inactive"}, {"measurement": "IC50", "setting": "[18]", "result": 400, "unit": "µM"}]}
{"smiles": "CC(C)(C)OO", "values": [{"measurement": "Activity", "setting": "[19]", "result": "Active"}, {"measurement": "Activity", "setting": "[20]", "result": "Active"}]}
{"smiles": "OCc1c[nH]c2ccccc12", "note": "[INDOLE-3-CARBINOL]", "values": [{"measurement": "IC50", "setting": "[1]; Homo sapiens, 1321-N1, 48 h, read-out: IC50", "result": 309, "unit": "µM"}, {"measurement": "IC50", "setting": "[4]; Homo sapiens, U-87 MG, 48 h, read-out: IC50", "result": 526, "unit": "µM"}]}
{"smiles": "O=Cc1c(-c2ccccc2)[nH]c2ccccc12", "note": "[2-PHENYL-1H-INDOLE-3-CARBALDEHYDE]", "values": [{"measurement": "IC50", "setting": "[1]; 1321-n1", "result": "Not Active"}, {"measurement": "IC50", "setting": "[4]; u-87mg atcc", "result": "Not Active"}]}
{"smiles": "OCc1c(-c2ccccc2)[nH]c2ccccc12", "values": [{"measurement": "Activity", "setting": "[3]", "result": "Active"}, {"measurement": "Activity", "setting": "[5]", "result": "Active"}]}
